Measured values: ChEMBL document CHEMBL4270612, “Discovery of dual GyrB/ParE inhibitors active against Gram-negative bacteria” (Eur J Med Chem, 2018)
≈ marks a conversion by molar mass, not a printed value.

Key:
DNA gyrase subunit B = DNA gyrase subunit B (Escherichia coli, UniProt P0AES6); assay: Inhibition of Escherichia coli GyrB (1 to 220 residues) expressed in Escherichia coli BL21(DE3)
[1] = target: DNA topoisomerase 4 subunit B (Escherichia coli K-12, UniProt P20083); assay: Inhibition of Escherichia coli ParE
DNA topoisomerase 4 subunit B, sequence (P20083 whole entry): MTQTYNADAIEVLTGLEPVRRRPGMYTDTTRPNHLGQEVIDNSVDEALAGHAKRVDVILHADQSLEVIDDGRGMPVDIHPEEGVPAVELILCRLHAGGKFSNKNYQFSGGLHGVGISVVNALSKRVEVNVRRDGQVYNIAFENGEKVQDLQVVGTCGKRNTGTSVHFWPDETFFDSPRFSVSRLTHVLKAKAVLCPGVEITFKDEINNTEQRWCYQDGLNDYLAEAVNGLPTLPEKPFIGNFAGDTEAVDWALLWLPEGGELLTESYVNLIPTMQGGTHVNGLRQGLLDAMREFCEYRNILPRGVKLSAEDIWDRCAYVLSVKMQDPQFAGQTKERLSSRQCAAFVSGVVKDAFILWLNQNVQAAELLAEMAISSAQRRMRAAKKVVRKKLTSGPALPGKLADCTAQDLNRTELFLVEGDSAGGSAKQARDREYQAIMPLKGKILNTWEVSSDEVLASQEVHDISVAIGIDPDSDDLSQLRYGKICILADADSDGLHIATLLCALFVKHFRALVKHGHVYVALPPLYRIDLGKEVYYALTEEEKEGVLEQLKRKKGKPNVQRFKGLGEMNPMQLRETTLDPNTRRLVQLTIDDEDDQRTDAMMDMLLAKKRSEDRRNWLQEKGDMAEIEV

Pseudomonas aeruginosa [2] = assay: Antibacterial activity against Pseudomonas aeruginosa PAO1 after 24 hrs by broth microdilution method; type: functional; settings: PAO1, 24 h
Procedure, shortened: (§1)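 Broth microdilution per CLSI. Bacterial suspension adjusted to 1×10^6 CFU/mL in cation-adjusted Mueller–Hinton broth and mixed 1:1 with 2-fold serial compound dilutions. Final DMSO 2.5% v/v. Plates incubated at 35 °C with shaking at 140 rpm for 24 h.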

Escherichia coli = assay: Antibacterial activity against Escherichia coli after 24 hrs by broth microdilution method; type: functional; procedure, shortened: as §1
Acinetobacter baumannii [3] = assay: Antibacterial activity against Acinetobacter baumannii ARC3495 after 24 hrs by broth microdilution method; type: functional; settings: ARC3495, 24 h; procedure, shortened: as §1
Klebsiella pneumoniae = assay: Antibacterial activity against Klebsiella pneumoniae ARC1865 after 24 hrs by broth microdilution method; type: functional; settings: ARC1865, 24 h; procedure, shortened: as §1
Haemophilus influenzae = assay: Antibacterial activity against Haemophilus influenzae ATCC 49247 after 24 hrs by broth microdilution method; type: functional; settings: ATCC 49247, 24 h; procedure, shortened: as §1
Enterobacter cloacae = assay: Antibacterial activity against Enterobacter cloacae ARC3528 after 24 hrs by broth microdilution method; type: functional; settings: ARC3528, 24 h; procedure, shortened: as §1
Staphylococcus aureus [4] = assay: Antibacterial activity against Staphylococcus aureus ATCC 29213 after 24 hrs by broth microdilution method; type: functional; settings: ATCC 29213, 24 h; procedure, shortened: as §1
Staphylococcus aureus [5] = assay: Antibacterial activity against methicillin-resistant Staphylococcus aureus FQ-R after 24 hrs by broth microdilution method; type: functional
Procedure, shortened: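 Broth microdilution per CLSI. Bacterial suspensions adjusted to 1×10^6 CFU/mL in cation-adjusted Mueller–Hinton broth, mixed 1:1 with 2-fold serial compound dilutions (final DMSO 2.5% v/v). Incubation 35 °C, 140 rpm, 24 h.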

Streptococcus pyogenes = assay: Antibacterial activity against Streptococcus pyogenes ARC838 after 24 hrs by broth microdilution method; type: functional; settings: ARC838, 24 h
Procedure, shortened: (§2)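 Broth microdilution per CLSI. Bacterial suspension adjusted to 1×10^6 CFU/mL in cation-adjusted Mueller–Hinton broth and mixed 1:1 with 2-fold serial compound dilutions. Plates incubated at 35 °C with shaking at 140 rpm for 24 h.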

Streptococcus pneumoniae = assay: Antibacterial activity against Streptococcus pneumoniae ATCC 49619 after 24 hrs by broth microdilution method; type: functional; settings: ATCC 49619, 24 h; procedure, shortened: as §1
Enterococcus faecalis = assay: Antibacterial activity against Enterococcus faecalis ATCC 29212 after 24 hrs by broth microdilution method; type: functional; settings: ATCC 29212, 24 h; procedure, shortened: as §1
Candida albicans = assay: Antifungal activity against Candida albicans ATCC 90028 after 24 hrs by broth microdilution method; type: functional; settings: ATCC 90028, 24 h
Pseudomonas aeruginosa [6] = assay: Antibacterial activity against Pseudomonas aeruginosa ARC3505 after 24 hrs by broth microdilution method; type: functional; settings: ARC3505, 24 h; procedure, shortened: as §1
Pseudomonas aeruginosa [7] = assay: Antibacterial activity against Pseudomonas aeruginosa ARC3506 after 24 hrs by broth microdilution method; type: functional; settings: ARC3506, 24 h; procedure, shortened: as §1
Pseudomonas aeruginosa [8] = assay: Antibacterial activity against Pseudomonas aeruginosa ARC3511 after 24 hrs by broth microdilution method; type: functional; settings: ARC3511, 24 h; procedure, shortened: as §2
Pseudomonas aeruginosa [9] = assay: Antibacterial activity against Pseudomonas aeruginosa ARC3514 after 24 hrs by broth microdilution method; type: functional; settings: ARC3514, 24 h; procedure, shortened: as §2
Pseudomonas aeruginosa [10] = assay: Antibacterial activity against Pseudomonas aeruginosa ARC3611 after 24 hrs by broth microdilution method; type: functional; settings: ARC3611, 24 h; procedure, shortened: as §1
Pseudomonas aeruginosa [11] = assay: Antibacterial activity against Pseudomonas aeruginosa ARC3727 after 24 hrs by broth microdilution method; type: functional; settings: ARC3727, 24 h; procedure, shortened: as §2
Pseudomonas aeruginosa [12] = assay: Antibacterial activity against Pseudomonas aeruginosa ARC3729 after 24 hrs by broth microdilution method; type: functional; settings: ARC3729, 24 h; procedure, shortened: as §1
Pseudomonas aeruginosa [13] = assay: Antibacterial activity against Pseudomonas aeruginosa ARC3756 after 24 hrs by broth microdilution method; type: functional; settings: ARC3756, 24 h; procedure, shortened: as §2
Pseudomonas aeruginosa [14] = assay: Antibacterial activity against Pseudomonas aeruginosa ARC3925 after 24 hrs by broth microdilution method; type: functional; settings: ARC3925, 24 h; procedure, shortened: as §2
Pseudomonas aeruginosa [15] = assay: Antibacterial activity against Pseudomonas aeruginosa ARC4063 after 24 hrs by broth microdilution method; type: functional; settings: ARC4063, 24 h; procedure, shortened: as §2
Pseudomonas aeruginosa [16] = assay: Antibacterial activity against Pseudomonas aeruginosa ARC4068 after 24 hrs by broth microdilution method; type: functional; settings: ARC4068, 24 h; procedure, shortened: as §2
Acinetobacter baumannii [17] = assay: Antibacterial activity against Acinetobacter baumannii ARC2674 after 24 hrs by broth microdilution method; type: functional; settings: ARC2674, 24 h; procedure, shortened: as §1
Acinetobacter baumannii [18] = assay: Antibacterial activity against Acinetobacter baumannii ARC2675 after 24 hrs by broth microdilution method; type: functional; settings: ARC2675, 24 h; procedure, shortened: as §2
Acinetobacter baumannii [19] = assay: Antibacterial activity against Acinetobacter baumannii ARC2780 after 24 hrs by broth microdilution method; type: functional; settings: ARC2780, 24 h; procedure, shortened: as §2
Acinetobacter baumannii [20] = assay: Antibacterial activity against Acinetobacter baumannii ARC2781 after 24 hrs by broth microdilution method; type: functional; settings: ARC2781, 24 h; procedure, shortened: as §2
Acinetobacter baumannii [21] = assay: Antibacterial activity against Acinetobacter baumannii ARC2782 after 24 hrs by broth microdilution method; type: functional; settings: ARC2782, 24 h; procedure, shortened: as §1
Acinetobacter baumannii [22] = assay: Antibacterial activity against Acinetobacter baumannii ARC3484 after 24 hrs by broth microdilution method; type: functional; settings: ARC3484, 24 h; procedure, shortened: as §2
Acinetobacter baumannii [23] = assay: Antibacterial activity against Acinetobacter baumannii ARC3485 after 24 hrs by broth microdilution method; type: functional; settings: ARC3485, 24 h; procedure, shortened: as §1
Acinetobacter baumannii [24] = assay: Antibacterial activity against Acinetobacter baumannii ARC3486 after 24 hrs by broth microdilution method; type: functional; settings: ARC3486, 24 h; procedure, shortened: as §1
Acinetobacter baumannii [25] = assay: Antibacterial activity against Acinetobacter baumannii ARC3489 after 24 hrs by broth microdilution method; type: functional; settings: ARC3489, 24 h; procedure, shortened: as §1
Acinetobacter baumannii [26] = assay: Antibacterial activity against Acinetobacter baumannii ARC3492 after 24 hrs by broth microdilution method; type: functional; settings: ARC3492, 24 h; procedure, shortened: as §2
Acinetobacter baumannii [27] = assay: Antibacterial activity against Acinetobacter baumannii ARC3493 after 24 hrs by broth microdilution method; type: functional; settings: ARC3493, 24 h; procedure, shortened: as §1
Acinetobacter baumannii [28] = assay: Antibacterial activity against Acinetobacter baumannii ARC3513 after 24 hrs by broth microdilution method; type: functional; settings: ARC3513, 24 h; procedure, shortened: as §1
Acinetobacter baumannii [29] = assay: Antibacterial activity against Acinetobacter baumannii ARC3515 after 24 hrs by broth microdilution method; type: functional; settings: ARC3515, 24 h; procedure, shortened: as §1
Acinetobacter baumannii [30] = assay: Antibacterial activity against Acinetobacter baumannii ARC3657 after 24 hrs by broth microdilution method; type: functional; settings: ARC3657, 24 h; procedure, shortened: as §1
Acinetobacter baumannii [31] = assay: Antibacterial activity against Acinetobacter baumannii ARC3658 after 24 hrs by broth microdilution method; type: functional; settings: ARC3658, 24 h; procedure, shortened: as §1
Acinetobacter baumannii [32] = assay: Antibacterial activity against Acinetobacter baumannii ARC3659 after 24 hrs by broth microdilution method; type: functional; settings: ARC3659, 24 h; procedure, shortened: as §1
Acinetobacter baumannii [33] = assay: Antibacterial activity against Acinetobacter baumannii ARC3882 after 24 hrs by broth microdilution method; type: functional; settings: ARC3882, 24 h; procedure, shortened: as §1
[34] = Thermodynamic solubility of the compound at pH 7.4; type: physicochemical; settings: buffer, read-out: Therm_solubility
[35] = Protein binding in human plasma; type: ADME, cell-free; settings: read-out: PPB (converted)
[36] = Growth inhibition of human A549 cells; type: cell-based

Question: Which IC50 (DNA gyrase subunit B) does the source give for `CCNC(=O)Nc1cc(-c2nc(C(F)(F)F)cs2)c(-c2cc(-c3n[nH]c(=O)o3)cnc2N2C3CCC2CN(C)C3)cn1` here?
Answer: 6 nM

Question: What about the IC50 [1] of the same compound?
Answer: 4 nM

Question: And the MIC (Pseudomonas aeruginosa [2])?
Answer: 2.4 µg/mL (≈ 3.99 µM)

Question: And the MIC (Escherichia coli)?
Answer: 1.2 µg/mL (≈ 1.99 µM)

Question: What about the MIC (Acinetobacter baumannii [3]) of the same compound?
Answer: 0.5 µg/mL (≈ 0.831 µM)

Question: What about the MIC (Klebsiella pneumoniae) of the same compound?
Answer: 32 µg/mL (≈ 53.2 µM)

Question: And the MIC (Haemophilus influenzae)?
Answer: < 0.06 µg/mL

Question: What about the MIC (Enterobacter cloacae) of the same compound?
Answer: 32 µg/mL (≈ 53.2 µM)

Question: And the MIC (Staphylococcus aureus [4])?
Answer: < 0.06 µg/mL

Question: What about the MIC (Staphylococcus aureus [5]) of the same compound?
Answer: < 0.06 µg/mL

Question: What about the MIC (Streptococcus pyogenes) of the same compound?
Answer: < 0.06 µg/mL

Question: And the MIC (Streptococcus pneumoniae)?
Answer: < 0.06 µg/mL

Question: What about the MIC (Enterococcus faecalis) of the same compound?
Answer: < 0.06 µg/mL

Question: And the MIC (Candida albicans)?
Answer: > 64 µg/mL

Question: What about the MIC (Pseudomonas aeruginosa [6]) of the same compound?
Answer: 8 µg/mL (≈ 13.3 µM)

Question: What about the MIC (Pseudomonas aeruginosa [7]) of the same compound?
Answer: 4 µg/mL (≈ 6.65 µM)

Question: What about the MIC (Pseudomonas aeruginosa [8]) of the same compound?
Answer: 2 µg/mL (≈ 3.32 µM)

Question: What about the MIC (Pseudomonas aeruginosa [9]) of the same compound?
Answer: 4 µg/mL (≈ 6.65 µM)

Question: What about the MIC (Pseudomonas aeruginosa [10]) of the same compound?
Answer: 4 µg/mL (≈ 6.65 µM)

Question: What about the MIC (Pseudomonas aeruginosa [11]) of the same compound?
Answer: 4 µg/mL (≈ 6.65 µM)

Question: And the MIC (Pseudomonas aeruginosa [12])?
Answer: 4 µg/mL (≈ 6.65 µM)

Question: And the MIC (Pseudomonas aeruginosa [13])?
Answer: 8 µg/mL (≈ 13.3 µM)

Question: What about the MIC (Pseudomonas aeruginosa [14]) of the same compound?
Answer: 8 µg/mL (≈ 13.3 µM)

Question: And the MIC (Pseudomonas aeruginosa [15])?
Answer: 8 µg/mL (≈ 13.3 µM)

Question: What about the MIC (Pseudomonas aeruginosa [16]) of the same compound?
Answer: 8 µg/mL (≈ 13.3 µM)

Question: And the MIC (Acinetobacter baumannii [17])?
Answer: 4 µg/mL (≈ 6.65 µM)

Question: What about the MIC (Acinetobacter baumannii [18]) of the same compound?
Answer: 4 µg/mL (≈ 6.65 µM)

Question: And the MIC (Acinetobacter baumannii [19])?
Answer: 0.5 µg/mL (≈ 0.831 µM)

Question: And the MIC (Acinetobacter baumannii [20])?
Answer: 0.25 µg/mL (≈ 0.416 µM)

Question: And the MIC (Acinetobacter baumannii [21])?
Answer: 1 µg/mL (≈ 1.66 µM)

Question: What about the MIC (Acinetobacter baumannii [22]) of the same compound?
Answer: 2 µg/mL (≈ 3.32 µM)

Question: What about the MIC (Acinetobacter baumannii [23]) of the same compound?
Answer: 2 µg/mL (≈ 3.32 µM)

Question: What about the MIC (Acinetobacter baumannii [24]) of the same compound?
Answer: 2 µg/mL (≈ 3.32 µM)

Question: What about the MIC (Acinetobacter baumannii [25]) of the same compound?
Answer: 1 µg/mL (≈ 1.66 µM)

Question: And the MIC (Acinetobacter baumannii [26])?
Answer: 1 µg/mL (≈ 1.66 µM)

Question: And the MIC (Acinetobacter baumannii [27])?
Answer: 1 µg/mL (≈ 1.66 µM)

Question: What about the MIC (Acinetobacter baumannii [28]) of the same compound?
Answer: 4 µg/mL (≈ 6.65 µM)

Question: And the MIC (Acinetobacter baumannii [29])?
Answer: 1 µg/mL (≈ 1.66 µM)

Question: And the MIC (Acinetobacter baumannii [30])?
Answer: 2 µg/mL (≈ 3.32 µM)

Question: And the MIC (Acinetobacter baumannii [31])?
Answer: 1 µg/mL (≈ 1.66 µM)

Question: What about the MIC (Acinetobacter baumannii [32]) of the same compound?
Answer: 1 µg/mL (≈ 1.66 µM)

Question: What about the MIC (Acinetobacter baumannii [33]) of the same compound?
Answer: 1 µg/mL (≈ 1.66 µM)

Question: What about the solubility thermodynamic [34] of the same compound?
Answer: 1490 µM (≈ 896 µg/mL)

Question: What about the fraction unbound [35] of the same compound?
Answer: 0.211

Question: What about the GI50 [36] of the same compound?
Answer: > 40000 nM
